The test system of one test is Blood. Description: Inhibition of LTB4 production in calcium ionophore treated A23187 human whole blood after 15 mins. Type of test: functional, tissue-based. As to conditions: 0.25 h.
The target of test [1] is T1, Arachidonate 5-lipoxygenase-activating protein (Homo sapiens, UniProt P20292).
T1 sequence (P20292 whole entry): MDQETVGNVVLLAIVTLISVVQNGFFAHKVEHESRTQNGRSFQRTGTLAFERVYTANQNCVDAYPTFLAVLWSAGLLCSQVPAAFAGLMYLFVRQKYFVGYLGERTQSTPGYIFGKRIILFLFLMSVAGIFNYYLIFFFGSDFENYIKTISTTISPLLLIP
Description: Binding affinity to FLAP in human PMN derived membrane. Type of test: cell membranes. The procedure, abridged: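 FLAP binding measured in membranes derived from human polymorphonuclear leukocytes (PMN). IC50 values are the average of n ≥ 3.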

Test [2] is described as follows: Inhibition of LTB4 production in calcium ionophore A23187 treated human leukocytes. Type of test: functional, cell-based. Conditions: Leukocyte. The procedure, abridged: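 Human leukocytes challenged with calcium ionophore; LTB4 produced by the cells was measured. IC50 is the average of n ≥ 3.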

The term IC50 denotes the point on the concentration scale where inhibition reaches its midpoint.

Regarding `CC(C)(C)Sc1c(CC(C)(C)C(=O)O)n(Cc2ccc(Cl)cc2)c2ccc(OCC(O)c3ccc(F)cc3)cc12` (centres undefined), the results for the IC50 (in the test on Blood; in test [1]; in test [2]) were 469 nM, 19 nM and 7 nM, respectively.

As for `CC(C)C(=O)N1CCC[C@H]1COc1ccc2c(c1)c(SC(C)(C)C)c(CC(C)(C)C(=O)O)n2Cc1ccc(Cl)cc1`, the half-inhibitory concentration (IC50) in the test on Blood was determined as 5660 nM; in test [1], 186 nM; in test [2], 51 nM.

As for `COc1ccc(-c2ccc(Cn3c(CC(C)(C)C(=O)O)c(SC(C)(C)C)c4cc(OC[C@@H]5Cc6ccccc6N5C(C)=O)ccc43)cc2)nc1`, the values for the IC50 (in the test on Blood; in test [1]; in test [2]) were 373 nM, 3.8 nM and 0.5 nM, respectively.

For `CC(C)(C)Sc1c(CC(C)(C)C(=O)O)n(Cc2ccc(Cl)cc2)c2ccc(OC[C@@H]3CCCN3S(C)(=O)=O)cc12`, the half-maximal inhibitory concentration (IC50) came to 4300 nM in the test on Blood, 441 nM in test [1] and 30 nM in test [2].

For the compound `CC(=O)N1c2ccccc2C[C@H]1COc1ccc2c(c1)c(C(=O)c1ccccc1)c(CC(C)(C)C(=O)O)n2Cc1ccc(Cl)cc1`, the values for the IC50 (in the test with Blood; in test [1]; in test [2]) were 63100 nM, above 10000 nM and 263 nM, respectively.

Turning to `CC(C)(C)Sc1c(CC(C)(C)C(=O)O)n(Cc2ccc(Cl)cc2)c2ccc(OCC(=O)c3ccc(F)cc3)cc12`, the IC50 in the test on Blood was 11800 nM; in test [1], 13 nM; in test [2], 769 nM.

`CC(=O)N1c2ccccc2C[C@H]1COc1ccc2c(c1)c(S(=O)(=O)C(C)(C)C)c(CC(C)(C)C(=O)O)n2Cc1ccc(Cl)cc1`: the figures for the IC50 (with Blood; in test [1]; in test [2]) were 1740 nM, 4.5 nM and 19 nM, respectively.

Regarding `CC(C)(C)OC(=O)N1CCC[C@@H]1COc1ccc2c(c1)c(SC(C)(C)C)c(CC(C)(C)C(=O)O)n2Cc1ccc(Cl)cc1`, the figures for the half-inhibitory concentration (IC50) (in the test with Blood; in test [1]; in test [2]) were 67800 nM, 1810 nM and 193 nM, respectively.

As for `CC(C)(C)OC(=O)N1c2ccccc2C[C@H]1COc1ccc2c(c1)c(SC(C)(C)C)c(CC(C)(C)C(=O)O)n2Cc1ccc(Cl)cc1`, the figures for the IC50 in test [1] and in test [2] were 1100 nM and 106 nM, respectively.

As for `CCC(=O)N1CCC[C@H]1COc1ccc2c(c1)c(SC(C)(C)C)c(CC(C)(C)C(=O)O)n2Cc1ccc(Cl)cc1`, the IC50 was found to be 307 nM with Blood, 4 nM in test [1] and 1.5 nM in test [2].

Consider `CC(C)(C)OC(=O)N1c2ccccc2C[C@@H]1COc1ccc2c(c1)c(SC(C)(C)C)c(CC(C)(C)C(=O)O)n2Cc1ccc(Cl)cc1`, for which the values for the IC50 (with Blood; in test [1]; in test [2]) were 12300 nM, above 10000 nM and 102 nM, respectively.

Regarding `COc1nc(-c2ccc(Cn3c(CC(C)(C)C(=O)O)c(SC(C)(C)C)c4cc(OC[C@@H]5Cc6ccccc6N5C(C)=O)ccc43)cc2)cs1`, the half-maximal inhibitory concentration (IC50) in the test with Blood is 573 nM; in test [1], 2.5 nM; in test [2], 0.6 nM.

Turning to `CC(C)(C)Sc1c(CC(C)(C)C(=O)O)n(Cc2ccc(Cl)cc2)c2ccc(OC[C@@H]3CCC(=O)N3)cc12`, the half-maximal inhibitory concentration (IC50) in the test on Blood was found to be 9020 nM; in test [1], 616 nM; in test [2] it was 108 nM.

Consider `CC(=O)N1c2ccccc2C[C@H]1COc1ccc2c(c1)cc(CC(C)(C)C(=O)O)n2Cc1ccc(Cl)cc1`, for which the IC50 was found to be 31500 nM with Blood, 218 nM in test [1] and 12.9 nM in test [2].

With `COc1ccc(-c2ccc(Cn3c(CC(C)(C)C(=O)O)c(SC(C)(C)C)c4cc(OC[C@@H]5Cc6ccccc6N5C(C)=O)ccc43)cc2)cn1`, the IC50 amounted to 276 nM with Blood, 9.3 nM in test [1] and 1.8 nM in test [2].

Regarding `CC(C)(C)Sc1c(CC(C)(C)C(=O)O)n(Cc2ccc(Cl)cc2)c2ccc(OCC(N)=O)cc12`, the IC50 came out at 2140 nM with Blood, 38 nM in test [1] and 28 nM in test [2].

`CC(C)(C)Sc1c(CC(C)(C)C(=O)O)n(Cc2ccc(Cl)cc2)c2ccc(OC[C@@H]3CCCN3)cc12`: the values for the concentration for half-maximal inhibition (IC50) in test [1] and in test [2] were above 10000 nM and 2780 nM, respectively.

The values are drawn from ChEMBL document CHEMBL1153124, “5-Lipoxygenase-activating protein inhibitors. Part 2: 3-{5-((S)-1-Acetyl-2,3-dihydro-1H-indol-2-ylmethoxy)-3-tert-butylsulfanyl-1-[4-(5-methoxy-pyrimidin-2-yl)-benzyl]-1H-indol-2-yl}-2,2-dimethyl-propionic acid (AM679)--a potent FLAP inhibitor” (Bioorg Med Chem Lett, 2010).
